For test [1], the system named is Rattus norvegicus. The test can be described thus: Antiallergic activity in the passive cutaneous anaphylaxis (PCA) model in the rat was determined after iv administration. The test is classed as functional. To be noted: read-out: ID50 (the source's name). Put shortly: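 Rat PCA screen (modified Ovary method) in male Sprague-Dawley rats, with a 24 h interval between sensitization and antigen challenge. Compounds were dissolved in aqueous NaHCO3 where possible; otherwise they were suspended in aqueous sodium citrate with Tween 40/sodium carboxymethylcellulose. Dosing was intravenous, 1 min before antigen challenge.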

The test system of test [2] is Rattus norvegicus. In words: Antiallergic activity in the passive cutaneous anaphylaxis (PCA) model in the rat was determined after oral administration. The test is classed as functional. To be noted: read-out: ID50 (the source's name). Put shortly: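 Male Sprague-Dawley rats underwent a modified Ovary PCA screen, with challenge 24 h after sensitization. Compounds were solubilized in aqueous NaHCO3 when possible; otherwise they were suspended in aqueous sodium citrate containing Tween 40/sodium carboxymethylcellulose. Dosing was oral, 10 min prior to antigen challenge.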

For the compound `CC(C)Oc1ccccc1-c1ncc(-c2nn[nH]n2)c(O)n1`, the ED50 is 0.02 mg/kg in the test on Rattus norvegicus [1] and 0.04 mg/kg with Rattus norvegicus [2].

`O=C([O-])c1cc(=O)c2c(OCC(O)COc3cccc4oc(C(=O)[O-])cc(=O)c34)cccc2o1.[Na+].[Na+]` [CROMOLYN SODIUM]: the ED50 with Rattus norvegicus [1] is 0.3 mg/kg; with Rattus norvegicus [2], greater than 30 mg/kg.

Consider `CCCOc1ccc([N+](=O)[O-])cc1-c1ncc(-c2nn[nH]n2)c(O)n1`, for which, in the test on Rattus norvegicus [2], the ED50 is 5 mg/kg.

Take `CCCOc1ccc(N)cc1-c1ncc(-c2nn[nH]n2)c(O)n1`: the ED50 with Rattus norvegicus [2] is 0.1 mg/kg.

For `CCCOc1ccc(OC)cc1-c1ncc(-c2nn[nH]n2)c(O)n1`, the ED50 in the test on Rattus norvegicus [2] amounted to 0.03 mg/kg.

For the compound `CCCOc1ccc(N(C)C)cc1-c1ncc(-c2nn[nH]n2)c(O)n1`, the ED50 with Rattus norvegicus [2] is 0.4 mg/kg.

Consider `Oc1nc(-c2ccccc2)ncc1-c1nn[nH]n1`, for which the ED50 with Rattus norvegicus [2] is 100 mg/kg.

Turning to `CCCOc1ccccc1-c1ncc(-c2nn[nH]n2)c(O)n1`, the ED50 in the test with Rattus norvegicus [1] is 0.004 mg/kg; with Rattus norvegicus [2], 0.04 mg/kg.

`CC(C)COc1ccccc1-c1ncc(-c2nn[nH]n2)c(O)n1`: the ED50 in the test with Rattus norvegicus [2] was 0.1 mg/kg.

With `Oc1nc(-c2ccccc2OCC2CC2)ncc1-c1nn[nH]n1`, in the test on Rattus norvegicus [2], the ED50 worked out at 0.07 mg/kg.

As for `CCC(C)Oc1ccccc1-c1ncc(-c2nn[nH]n2)c(O)n1` (stereo not given), in the test with Rattus norvegicus [2], the ED50 turned out to be 0.05 mg/kg.

For the compound `COc1ccccc1-c1ncc(-c2nn[nH]n2)c(O)n1`, the ED50 in the test on Rattus norvegicus [2] was determined as 0.1 mg/kg.

Turning to `CCCCCOc1ccccc1-c1ncc(-c2nn[nH]n2)c(O)n1`, the ED50 in the test with Rattus norvegicus [2] stood at 0.4 mg/kg.

As to `C=CCOc1ccccc1-c1ncc(-c2nn[nH]n2)c(O)n1`, the ED50 in the test on Rattus norvegicus [2] worked out at 0.24 mg/kg.

`CCOc1ccccc1-c1ncc(-c2nn[nH]n2)c(O)n1`: the ED50 with Rattus norvegicus [1] is 0.02 mg/kg; with Rattus norvegicus [2] it was 0.09 mg/kg.

Turning to `CCCCOc1ccccc1-c1ncc(-c2nn[nH]n2)c(O)n1`, in the test with Rattus norvegicus [2], the ED50 came out at 0.07 mg/kg.

These data come from ChEMBL document CHEMBL1121946, “Antiallergy agents. 2. 2-Phenyl-5-(1H-tetrazol-5-yl)pyrimidin-4(3H)-ones” (1982).
